Results: ChEMBL document CHEMBL1131472, “A1 adenosine receptor antagonists as ligands for positron emission tomography (PET) and single-photon emission tomography (SPET)” (J Med Chem, 1998)
Several values for one entry are separate records, joined by “and”; a condition that tells them apart may be missing. Equal entries are not always repeated.

The compounds below were run against T1, Adenosine receptor A1 (Bos taurus, UniProt P28190) (assay: Displacement of [3H]CPX from Adenosine A1 receptor of bovine brain cerebral cortex membranes).
T1 sequence (P28190 whole entry): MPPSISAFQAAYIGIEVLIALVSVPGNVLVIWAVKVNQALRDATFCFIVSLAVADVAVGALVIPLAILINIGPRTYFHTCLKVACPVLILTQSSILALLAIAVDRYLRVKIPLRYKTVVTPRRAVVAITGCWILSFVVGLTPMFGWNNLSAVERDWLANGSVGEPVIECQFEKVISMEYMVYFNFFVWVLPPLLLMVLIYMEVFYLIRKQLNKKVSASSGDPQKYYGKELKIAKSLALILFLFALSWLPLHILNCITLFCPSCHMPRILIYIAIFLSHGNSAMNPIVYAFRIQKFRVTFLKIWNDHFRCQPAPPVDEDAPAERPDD
Type: tissue-based
Procedure, shortened: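 Competition binding at room temperature in 50 mM Tris·HCl, 0.02% CHAPS, pH 7.4. Mixture held 0.2 nM [3H]CPX, 25 µg bovine cerebral cortex membranes and 0.2 U/mL adenosine deaminase. Membranes were added to start binding, and incubation was stopped after 2 h by glass-fibre filtration. Bound radioactivity was counted by liquid scintillation. Nonspecific binding was defined with 10 µM (R)-PIA. Ki came from nonlinear curve fitting as the geometric mean (95% confidence limits) of 3-5 experiments in duplicate.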

| SMILES | Ki |
| --- | --- |
| CCCn1c(=O)c2nc(C3CCCC3)[nH]c2n(CCOC)c1=O | 0.493 nM |
| CCCn1c(=O)c2[nH]c(C3CCCC3)nc2n(CCC)c1=O [1,3-DIPROPYL-8-CYCLOPENTYLXANTHINE [DPCPX]] | 0.155 nM and 0.17 nM |
| CCCn1c(=O)n(C)c(=O)c2[nH]c(C3CCCC3)nc21 | 0.526 nM |
| CCCn1c(=O)c2nc(C3CCCC3)[nH]c2n(C)c1=O | 0.31 nM |
| CCCn1c(=O)[nH]c2nc(C3CCCC3)n(C)c2c1=O | 149 nM |
| CCCn1c(=O)n(CC(C)F)c(=O)c2[nH]c(C3CCCC3)nc21 (stereo unspecified) | 1.23 nM |

Other lines, results leading:

| Ki | SMILES |
| --- | --- |
| 0.286 nM | CCCn1c(=O)n(COCC)c(=O)c2[nH]c(C3CCCC3)nc21 |
| 0.237 nM | CCCn1c(=O)c2nc(C3CCCC3)[nH]c2n(C/C=C/I)c1=O |
| 0.094 nM | CCCn1c(=O)c2[nH]c(C3CCCC3)nc2n(CC(C)F)c1=O (stereo unspecified) |
| 0.183 nM | CCCn1c(=O)c2nc(C3CCCC3)[nH]c2n(CCCF)c1=O |
| 0.216 nM | CCCn1c(=O)n(CCCF)c(=O)c2nc(C3CCCC3)[nH]c21 |
